Change and ED50 data for 46 compounds are collected here from ChEMBL document CHEMBL1129425, “New potent antihyperglycemic agents in db/db mice: synthesis and structure-activity relationship studies of (4-substituted benzyl) (trifluoromethyl)pyrazoles and -pyrazolones” (1996).

Common to all, as to type: functional
Assay [1] relates to Mus musculus. Briefly: Percent change in the plasma glucose concentration of drug-treated db/db mice ([…], perorally) relative to vehicle at the dose 20 mg/kg. The settings on record: route oral. The essentials:
(§1)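 Oral dosing of db/db mice once daily for 3 days, fed ad libitum. On day 4, food was withdrawn and a fourth dose given, then mice were fasted. After 4 h, mice were anesthetized with halothane and decapitated, and blood was collected into fluoride tubes. Plasma glucose was measured on an autoanalyzer and reported as mean ± SE percent change versus vehicle controls. […]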

The subject of assay [2] is Mus musculus. Briefly: Percent change in the plasma glucose concentration of drug -treated db/db mice (4-6 mice, perorally) relative to vehicle at the dose 120 mg/kg. The settings on record: route oral. A digest of the protocol: as §1
For assay [3], the system named is Mus musculus. Briefly: Percent change in the plasma glucose concentration of drug-treated db/db mice (4-6 mice, perorally) relative to vehicle at the dose 5 mg/kg. The settings on record: route oral. A digest of the protocol:
as §1

Assay [4] has as its system Mus musculus. Briefly: Percent change in the plasma glucose concentration of drug -treated db/db mice ([…], perorally) relative to vehicle at the dose 2 mg/kg. The settings on record: route oral.
The subject of assay [5] is Mus musculus. Briefly: Percent change in the plasma glucose concentration of drug -treated db/db mice ([…], perorally) relative to vehicle at the dose 0.5 mg/kg. The settings on record: route oral. The essentials:
as §1

Assay [6] concerns Mus musculus. Briefly: Percent change in the plasma glucose concentration of drug -treated db/db mice (4-6 mice, perorally) relative to vehicle at the dose mg/kg. A digest of the protocol:
as §1

Assay [7] relates to Mus musculus. The assay can be described thus: Percent change in the plasma glucose concentration of drug -treated db/db mice ([…], perorally) relative to vehicle at the dose 100 mg/kg. The settings on record: route oral.
For assay [8], the system named is Mus musculus. The assay can be described thus: Concentration required to cause significant reduction in plasma glucose when administered orally in mice. The settings on record: po.
The species named for assay [9] is Mus musculus. The assay can be described thus: Percent change in the plasma glucose concentration of drug -treated db/db mice ([…], perorally) relative to vehicle (dose not specified).

For `CSc1ccc(CC2(C)C(=O)NN=C2C(F)(F)F)cc1` (configuration not stated), in the assay with Mus musculus [1], the Change is -9%.

For `CCNc1ccc(Cc2c(C(F)(F)F)n[nH]c2O)cc1`, the Change in the assay with Mus musculus [2] is reported as -61%; in the assay on Mus musculus [3], -11%.

`CCc1ccc(Cc2c(C(F)(F)F)n[nH]c2OC)cc1`: the Change with Mus musculus [3] was -36%.

For `CSc1ccc(Cc2c(C(F)(F)F)n[nH]c2OC(C)C)cc1`, the Change in the assay on Mus musculus [1] is recorded as -40%.

With `CCCCc1ccc(Cc2c(C(F)(F)F)n[nH]c2O)cc1`, the Change with Mus musculus [3] is -7%.

On to `CCSc1ccc(Cc2c(C(F)(F)F)n[nH]c2O)cc1`, for which the Change is reported as -23% in the assay with Mus musculus [4], -38% in the assay on Mus musculus [1] and -25% in the assay on Mus musculus [3].

Consider `COc1[nH]nc(C(F)(F)F)c1Cc1ccc(SC)cc1`, for which the Change in the assay on Mus musculus [4] was -16%; in the assay with Mus musculus [1] it was -57%.

`CCc1ccc(Cc2c(C(F)(F)F)n[nH]c2O)cc1`: the Change in the assay on Mus musculus [5] is given as -11%; with Mus musculus [4] it was -28%; with Mus musculus [3], -39%.

Turning to `Oc1[nH]nc(C(F)(F)F)c1Cc1ccc(F)cc1`, the Change with Mus musculus [1] is reported as -20%; in the assay with Mus musculus [3], -3%.

Take `Oc1[nH]nc(C(F)(F)F)c1Cc1ccc(SC(F)(F)F)cc1`: the values for the Change with Mus musculus [1] and in the assay on Mus musculus [3] were -15% and 5%, respectively.

Take `CCCCOc1[nH]nc(C(F)(F)F)c1Cc1ccc(CC)cc1`: the Change with Mus musculus [1] is on record as -34%.

As to `CC(C)c1ccc(Cc2c(C(F)(F)F)n[nH]c2O)cc1`, the Change with Mus musculus [3] is reported as -17%.

Consider `CCc1ccc(Cc2c(OC)nn(C)c2C(F)(F)F)cc1`, for which the Change with Mus musculus [3] is given as -38%.

In the case of `CC(C)(C)C(=O)c1ccc(Cc2c(C(F)(F)F)n[nH]c2O)cc1`, the Change in the assay with Mus musculus [6] is -23%.

Turning to `CCCCOc1nn(CCCC)c(C(F)(F)F)c1Cc1ccc(CC)cc1`, the Change with Mus musculus [1] is on record as -3%.

For the compound `Oc1[nH]nc(C(F)(F)F)c1Cc1ccccc1`, the Change with Mus musculus [7] is listed as -33%.

With `CS(=O)(=O)c1ccc(Cc2c(C(F)(F)F)n[nH]c2O)cc1`, in the assay with Mus musculus [3], the Change was 2%.

`Oc1[nH]nc(C(F)(F)F)c1Cc1ccc(C(F)(F)F)cc1`: the Change in the assay on Mus musculus [3] is -15%.

Take `Oc1[nH]nc(C(F)(F)F)c1Cc1ccc(Br)cc1`: the Change in the assay on Mus musculus [4] is given as -5%; in the assay with Mus musculus [1] it was -47%; in the assay on Mus musculus [3], -24%.

For the compound `COc1ccc(Cc2c(C(F)(F)F)n[nH]c2O)cc1`, in the assay on Mus musculus [3], the Change is given as -22%.

For `CSc1ccc(Cc2c(C(F)(F)F)n[nH]c2O)cc1`, the Change is recorded as -13% in the assay on Mus musculus [5]; -29% in the assay on Mus musculus [4]; -57% in the assay on Mus musculus [1]; -68% in the assay on Mus musculus [7]; -43% in the assay with Mus musculus [3]. Moreover, the 50% effective dose (ED50) (commonly the midpoint of the dose-response relation) in the assay with Mus musculus [8] is 9.85 mg/kg.

On to `CC(O)c1ccc(Cc2c(C(F)(F)F)n[nH]c2O)cc1` (configuration not stated), for which, in the assay with Mus musculus [3], the Change is -18%.

`CC(=O)c1ccc(Cc2c(C(F)(F)F)n[nH]c2O)cc1`: the Change with Mus musculus [3] is listed as -19%.

For `C/C(=N\O)c1ccc(Cc2c(C(F)(F)F)n[nH]c2O)cc1`, the Change in the assay on Mus musculus [3] is recorded as -28%.

`Oc1[nH]nc(C(F)(F)F)c1Cc1ccc(I)cc1`: the Change in the assay on Mus musculus [1] is reported as -48%.

Regarding `Oc1[nH]nc(C(F)(F)F)c1Cc1ccc2ccccc2c1`, the Change in the assay on Mus musculus [1] is given as -45%.

In the case of `CSc1ccc(CC2(C)C(=O)N(C)N=C2C(F)(F)F)cc1` (configuration not stated), the Change with Mus musculus [1] came out at 6%.

With `CSc1ccc(Cc2c(C(F)(F)F)n(C)[nH]c2=O)cc1`, the Change in the assay with Mus musculus [1] is reported as -29%; in the assay with Mus musculus [3], -7%.

On to `CSc1ccc(Cc2c(C)n[nH]c2O)cc1`, for which the Change in the assay with Mus musculus [1] is listed as -36%; with Mus musculus [7], -39%.

In the case of `Oc1[nH]nc(C(F)(F)F)c1Cc1ccc(Cl)cc1`, in the assay with Mus musculus [3], the Change is reported as -6%.

With `CCOc1c(Cc2ccc(SC)cc2)c(C(F)(F)F)nn1CC`, in the assay on Mus musculus [3], the Change is given as -23%.

Regarding `CCOc1nn(CC)c(C(F)(F)F)c1Cc1ccc(SC)cc1`, in the assay on Mus musculus [3], the Change worked out at 5%.

As for `CCCCCCc1ccc(Cc2c(C(F)(F)F)n[nH]c2O)cc1`, in the assay with Mus musculus [1], the Change is 5%.

For the compound `COc1nn(C)c(C(F)(F)F)c1Cc1ccc(SC)cc1`, the Change with Mus musculus [4] is -20%; in the assay with Mus musculus [1] it was -49%; in the assay with Mus musculus [3], -41%.

Consider `CSc1ccc(Cc2c(C(F)(F)F)[nH]n(C)c2=O)cc1`, for which the Change in the assay listed under Mus musculus [9] was -40%; with Mus musculus [3], -11%.

As for `CSc1ccc(Cc2c(C(F)(F)F)[nH]n(Cc3ccccc3)c2=O)cc1`, the Change in the assay with Mus musculus [1] came out at 10%.

As to `CSc1ccc(Cc2c(C(F)(F)F)n(C)n(C)c2=O)cc1`, in the assay with Mus musculus [1], the Change was -6%.

As to `Oc1[nH]nc(C(F)(F)F)c1Cc1ccc(OC(F)(F)F)cc1`, in the assay on Mus musculus [3], the Change is recorded as -4%.

For `CC(C)Sc1ccc(Cc2c(C(F)(F)F)n[nH]c2O)cc1`, the Change in the assay with Mus musculus [1] is reported as -32%.

Consider `Cc1ccc(Cc2c(C(F)(F)F)n[nH]c2O)cc1`, for which the Change in the assay with Mus musculus [1] is recorded as -36%.

In the case of `COc1c(Cc2ccc(SC)cc2)c(C(F)(F)F)nn1C`, the Change in the assay with Mus musculus [3] is listed as -39%.

Turning to `CCCCSc1ccc(Cc2c(C(F)(F)F)n[nH]c2O)cc1`, in the assay on Mus musculus [1], the Change was -3%.

With `CCCc1ccc(Cc2c(C(F)(F)F)n[nH]c2O)cc1`, in the assay on Mus musculus [1], the Change was -44%.

Consider `C[S+]([O-])c1ccc(Cc2c(C(F)(F)F)n[nH]c2O)cc1` (configuration not stated), for which the values for the Change with Mus musculus [4] and with Mus musculus [3] were -25% and -33%, respectively.

Take `CC(C)(C)c1ccc(Cc2c(C(F)(F)F)n[nH]c2O)cc1`: the Change in the assay with Mus musculus [1] is listed as -7%.

As to `Oc1[nH]nc(C(F)(F)F)c1Cc1ccc(C(F)(C(F)(F)F)C(F)(F)F)cc1`, in the assay on Mus musculus [1], the Change came out at 1%.
